In ChEMBL document CHEMBL1126933, “Syntheses and biological activities of potent potassium channel openers derived from (+/-)-2-oxo-1-pyridin-3-yl-cyclohexanecarbothioic acid methylamide: new potassium channel openers” (1993):

Species on record: Rattus norvegicus
Assay: In vitro relaxation of de-endothelialized rat aortic strips toned with 20 mM KCl
Type: functional
Conditions: Aorta
How it was run: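 Rat aortic rings cut into transverse strips, endothelium removed by gentle rubbing. Strips held in Krebs bicarbonate buffer at 37 °C, gassed with 95% O2/5% CO2, isometric tension recorded. Equilibrated 90 min at 2 g resting tension, then contracted with 20 mmol KCl. At maximal contraction, relaxation measured by cumulative concentration-response, each next concentration added once the previous one reached maximal effect.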

Compound	IC90 [nM]
C/N=C(/S)[C@@]1(c2cccnc2)CCCC[C@@H]1CCNC(=O)c1ccc(F)cc1	500
C/N=C(/S)[C@@]1(c2cccnc2)CCCC[C@@H]1CCO	1700
C/N=C(/S)[C@@]1(c2cccnc2)CCCC[C@@H]1CCNC(C)=O	130
C/N=C(/S)[C@@]1(c2cccnc2)CCCC[C@@H]1C/C=N/OCc1ccccc1	30
C/N=C(/S)[C@@]1(c2cccnc2)CCCC[C@@H]1CCNS(=O)(=O)c1ccc(Cl)cc1	30
C/N=C(/S)[C@@]1(c2cccnc2)CCCC[C@@H]1CCOC(C)=O	30
C/N=C(/S)[C@@]1(c2cccnc2)CCCC[C@@H]1CCNS(=O)(=O)c1cccs1	1
C/N=C(/S)[C@@]1(c2cccnc2)CCCC[C@@H]1CCNS(=O)(=O)c1ccc(F)cc1	7
C/N=C(/S)[C@@]1(c2cccnc2)CCCC[C@@H]1CCNS(C)(=O)=O	170
C/N=C(/S)C1(c2cccnc2)CCCC/C1=C\CSc1ccccc1 (centres undefined)	3
C/N=C(/S)C1(c2cccnc2)CCCCC1=O (centres undefined)	800
C/N=C(/S)[C@@]1(c2cccnc2)CCCC[C@@H]1CC#N	300
C/N=C(/NCC[C@H]1CCCC[C@@]1(/C(S)=N\C)c1cccnc1)NS(=O)(=O)c1ccccc1	300
C/N=C(/S)C1(c2cccnc2)CCCC/C1=C\C=N\OCc1ccc(F)cc1 (centres undefined)	100
C/N=C(/S)C1(c2cccnc2)CCCC/C1=C\COc1ccc(O)cc1 (centres undefined)	300
C/N=C(/S)[C@@]1(c2cccnc2)CCCC[C@@H]1CCNS(=O)(=O)c1ccccc1	0.3
C/N=C(/S)[C@@]1(c2cccnc2)CCCC[C@@H]1CCOC(=O)c1ccc(F)cc1	100
C/N=C(/S)C1(c2cccnc2)CCCC/C1=C\C=O (centres undefined)	8000
C/N=C(/S)C1(c2cccnc2)CCCC/C1=C\C=N\OCC(O)CO (centres undefined)	3000
CNC(=S)[C@@]1(c2cccnc2)CCCC[C@@H]1CC(=O)OC	300
C/N=C(/S)[C@@]1(c2cccnc2)CCCC[C@@H]1CCN1C(=O)COCC1=O	100

Now from value to compound:

IC90 [nM]	Compound
10000	C/N=C(/S)C1(c2cccnc2)CCCC/C1=C\CO (centres undefined)
10	C/N=C(/S)[C@@]1(c2cccnc2)CCCC[C@@H]1C/C=C/c1ccc(F)cc1
300	C/N=C(/S)[C@@]1(c2cccnc2)CCCC[C@@H]1CCNC(=O)c1ccccc1
3	C/N=C(/S)[C@@]1(c2cccnc2)CCCC[C@@H]1CCNS(=O)(=O)c1cccnc1
300	CNC(=S)[C@@]1(c2cccnc2)CCCC[C@@H]1CCNS(=O)(=O)c1ccc(OC)cc1
300	C/N=C(/S)[C@@]1(c2cccnc2)CCCC[C@@H]1CCNS(=O)(=O)c1ccc([N+](=O)[O-])cc1
100	C/N=C(/S)C1(c2cccnc2)CCCC/C1=C\COc1ccc([N+](=O)[O-])cc1 (centres undefined)
10000	C/N=C(/S)[C@@]1(c2cccnc2)CCCC[C@@H]1CCN
300	C/N=C(/S)[C@@]1(c2cccnc2)CCCC[C@@H]1CCNC(=O)Cc1ccccc1
300	C/N=C(/S)[C@@]1(c2cccnc2)CCCC[C@@H]1CCNC(=O)C(C)C
30	C/N=C(/S)[C@@]1(c2cccnc2)CCCC[C@@H]1CCOC(=O)c1ccccc1
30	C/N=C(/NCC[C@H]1CCCC[C@@]1(/C(S)=N\C)c1cccnc1)NS(C)(=O)=O
3	C/N=C(/S)[C@@]1(c2cccnc2)CCCC[C@@H]1CCNc1ccccc1
10000	C/N=C(/S)C1(c2cccnc2)CCCC/C1=C\C#N (centres undefined)
400	CNC(=S)[C@@]1(c2cccnc2)CCCC[S+]1[O-] (some centres undefined)
10	C/N=C(/S)[C@@]1(c2cccnc2)CCCC[C@@H]1CCNS(=O)(=O)c1ccc(F)c(F)c1
100	C/N=C(/S)[C@@]1(c2cccnc2)CCCC[C@@H]1C/C=C/c1ccccc1
65	C/N=C(/S)C1(c2cccnc2)CCCC/C1=C\COc1ccccc1 (centres undefined)
